# Results: ChEMBL document CHEMBL1629574, “Novel chimeric beta-lactamase CTX-M-64, a hybrid of CTX-M-15-like and CTX-M-14 beta-lactamases, found in a Shigella sonnei strain resistant to various oxyimino-cephalosporins, including ceftazidime” (Antimicrob Agents Chemother, 2009)
# Assays:
# Escherichia coli [1] = assay: Antimicrobial activity against rifampicin-resistant Escherichia coli X1037 transconjugant by broth microdilution method in presence of 4 ug/ml beta-lactamase inhibitor clavulanic acid; format: functional
# Escherichia coli [2] = assay: Antimicrobial activity against rifampicin-resistant Escherichia coli X1037 transconjugant by broth microdilution method; format: functional
# Escherichia coli [3] = assay: Antimicrobial activity against Escherichia coli XL-1 Blue harboring plasmid CL1920 by broth microdilution method; format: functional
# Escherichia coli [4] = assay: Antimicrobial activity against Escherichia coli XL-1 Blue harboring plasmid CL1920 by broth microdilution method in presence of 4 ug/ml beta-lactamase inhibitor clavulanic acid; format: functional
# Escherichia coli [5] = assay: Antimicrobial activity against Escherichia coli XL-1 Blue transconjugant harboring beta-lactamase CTX-M-64 by broth microdilution method; format: functional
# [6] = Inhibition of Shigella sonnei UIH-1 beta-lactamase CTX-M-64 by spectrophotometry in presence of 100 uM nitrocefin
# Method in brief: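 Recombinant CTX-M-64 was expressed from pET29a in E. coli BL21(DE3)pLysS (0.5 mM IPTG, 3 h, 37°C). It was purified by SP cation exchange (MES pH 6.0, NaCl gradient) then gel filtration. Enzyme was preincubated 5 min at 37°C with varied clavulanic acid before adding 100 μM nitrocefin. Hydrolysis was read at 485 nm in 50 mM phosphate pH 7.0, 37°C. IC50 is the inhibitor level halving the rate.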
# Shigella sonnei [7] = assay: Antimicrobial activity against Shigella sonnei UIH-1 expressing beta-lactamase CTX-M-64 by broth microdilution method in presence of 4 ug/ml beta-lactamase inhibitor clavulanic acid; format: functional
# Shigella sonnei [8] = assay: Antimicrobial activity against Shigella sonnei UIH-1 expressing beta-lactamase CTX-M-64 by broth microdilution method; format: functional
# Method in brief: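 MICs determined by CLSI broth microdilution on an automated panel system. […] Susceptibility categories assigned by CLSI criteria.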
# Escherichia coli [9] = assay: Antimicrobial activity against rifampicin-resistant Escherichia coli X1037 by broth microdilution method in presence of 4 ug/ml beta-lactamase inhibitor clavulanic acid; format: functional
# Escherichia coli [10] = assay: Antimicrobial activity against Escherichia coli XL-1 Blue transconjugant harboring beta-lactamase CTX-M-64 by broth microdilution method in presence of 4 ug/ml beta-lactamase inhibitor clavulanic acid; format: functional
# Escherichia coli [11] = assay: Antimicrobial activity against rifampicin-resistant Escherichia coli X1037 by broth microdilution method; format: functional
# Escherichia coli [12] = assay: Antimicrobial activity against rifampicin-resistant Escherichia coli X1037 transconjugant by disk diffusion method; format: functional
# Method in brief: (§1)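 Non-β-lactam agents were tested by CLSI disk diffusion. Susceptibility categories were assigned by CLSI criteria.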
# Shigella sonnei [13] = assay: Antimicrobial activity against Shigella sonnei UIH-1 expressing beta-lactamase CTX-M-64 by disk diffusion method; format: functional
# Method in brief: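 Non-β-lactam susceptibility determined by CLSI disk diffusion on the clinical isolate. Categories assigned by CLSI criteria.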
# Escherichia coli [14] = assay: Antimicrobial activity against Escherichia coli XL-1 Blue transconjugant harboring beta-lactamase CTX-M-64 by disk diffusion method; format: functional; method in brief: as §1
# Shigella sonnei [15] = assay: Activity at Shigella sonnei UIH-1 beta-lactamase CTX-M-64 by spectrophotometry
# Method in brief: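 Recombinant enzyme from E. coli BL21(DE3)pLysS/pET29a, purified by cation exchange and gel filtration. Assays at 37°C in 50 mM phosphate pH 7.0, six substrate concentrations, UV-vis readout. Km and kcat from Michaelis-Menten fits of initial rates.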
# Shigella sonnei [16] = conditions: UIH-1
# Escherichia coli [17] = assay: Antimicrobial activity against rifampicin-resistant Escherichia coli X1037 by disk diffusion method; format: functional; method in brief: as §1
# Escherichia coli [18] = assay: Antimicrobial activity against Escherichia coli XL-1 Blue harboring plasmid CL1920 by disk diffusion method; format: functional
# Escherichia coli [19] = assay: Antimicrobial activity against Escherichia coli XL-1 Blue harboring plasmid CL1920 by broth microdilution method in presence of beta-lactamase inhibitor clavulanic acid
# Escherichia coli [20] = assay: Antimicrobial activity against rifampicin-resistant Escherichia coli X1037 transconjugant by broth microdilution method in presence of beta-lactamase inhibitor clavulanic acid
# Escherichia coli [21] = assay: Antimicrobial activity against rifampicin-resistant Escherichia coli X1037 by broth microdilution method in presence of beta-lactamase inhibitor clavulanic acid
# Shigella sonnei [22] = assay: Antimicrobial activity against Shigella sonnei UIH-1 expressing beta-lactamase CTX-M-64 by broth microdilution method in presence of beta-lactamase inhibitor clavulanic acid
# Escherichia coli [23] = assay: Antimicrobial activity against Escherichia coli XL-1 Blue harboring beta-lactamase CTx-M-64transconjugant by disk diffusion method in presence of beta-lactamase inhibitor Sulbactam; format: functional
# Shigella sonnei [24] = assay: Antimicrobial activity against Shigella sonnei UIH-1 expressing beta-lactamase CTX-M-64 by disk diffusion method in presence of beta-lactamase inhibitor Sulbactam; format: functional
# [25] = Escherichia coli, XL-1 Blue, read-out: MIC
# [26] = Shigella sonnei, UIH-1, read-out: MIC
Structure (SMILES),MIC (Escherichia coli [2]) [µg/mL],MIC (Escherichia coli [3]) [µg/mL],MIC (Escherichia coli [5]; [25]) [µg/mL],MIC (Shigella sonnei [8]; [26]) [µg/mL],MIC (Escherichia coli [11]) [µg/mL],further results
CC(C)(O/N=C(\C(=O)N[C@@H]1C(=O)N2C(C(=O)[O-])=C(C[n+]3ccccc3)CS[C@H]12)c1csc(N)n1)C(=O)O [CEFTAZIDIME],64,≤ 0.25,2050,32,≤ 0.25,MIC (Escherichia coli [1]): ≤ 0.12 µg/mL; MIC (Escherichia coli [4]): ≤ 0.12 µg/mL; Ki [6]: > 10000 µM; MIC (Shigella sonnei [7]): ≤ 0.12 µg/mL; MIC (Escherichia coli [9]): ≤ 0.12 µg/mL; MIC (Escherichia coli [10]): ≤ 0.5 µg/mL
Cc1nnc(SCC2=C(C(=O)O)N3C(=O)[C@@H](NC(=O)Cn4cnnn4)[C@H]3SC2)s1 [CEFAZOLIN],,,,,,MIC (Escherichia coli [12]): > 16 µg/mL; MIC (Shigella sonnei [13]): > 16 µg/mL; MIC (Escherichia coli [14]): > 16 µg/mL
CO[C@@]1(NC(=O)Cc2cccs2)C(=O)N2C(C(=O)O)=C(COC(N)=O)CS[C@@H]21 [CEFOXITIN],≤ 2,4,8,≤ 2,≤ 2,
CO[C@@]1(NC(=O)C2SC(=C(C(N)=O)C(=O)O)S2)C(=O)N2C(C(=O)O)=C(CSc3nnnn3C)CS[C@@H]21 (stereo not given in full) [CEFOTETAN],≤ 0.5,≤ 0.5,8,≤ 0.5,≤ 0.5,
N[C@@H](C(=O)N[C@@H]1C(=O)N2C(C(=O)O)=C(Cl)CS[C@H]12)c1ccccc1 [CEFACLOR ANHYDROUS],> 16,≤ 2,> 16,> 16,≤ 2,
CC(=O)OCC1=C(C(=O)O)N2C(=O)[C@@H](NC(=O)Cc3cccs3)[C@H]2SC1,,,,,,Km (Shigella sonnei [15]): 37.9 µM; kcat (Shigella sonnei [15]): 185 s⁻¹; kcat/Km (Shigella sonnei [16]): 4.9 ×10⁶ /M/s
C[C@H]1[C@H](NC(=O)/C(=N\OC(C)(C)C(=O)O)c2csc(N)n2)C(=O)N1S(=O)(=O)O [AZTREONAM],64,,1020,32,,
CO[C@@]1(NC(=O)CSC(F)F)C(=O)N2C(C(=O)O)=C(CSc3nnnn3CCO)CO[C@@H]21 [FLOMOXEF],,,,,,MIC (Escherichia coli [17]): ≤ 1 µg/mL; MIC (Escherichia coli [12]): ≤ 1 µg/mL; MIC (Shigella sonnei [13]): ≤ 1 µg/mL; MIC (Escherichia coli [14]): ≤ 1 µg/mL; MIC (Escherichia coli [18]): ≤ 1 µg/mL
O=C(Cc1cccs1)N[C@@H]1C(=O)N2C(C(=O)O)=C(/C=C/c3ccc([N+](=O)[O-])cc3[N+](=O)[O-])CS[C@H]12,,,,,,Km (Shigella sonnei [15]): 14.8 µM; kcat (Shigella sonnei [15]): 252 s⁻¹; kcat/Km (Shigella sonnei [16]): 1.7 ×10⁷ /M/s
CC1(C)S[C@@H]2[C@H](NC(=O)[C@H](N)c3ccc(O)cc3)C(=O)N2[C@H]1C(=O)O [AMOXICILLIN],2,2,8,2,≤ 1,MIC (Escherichia coli [19]): 2 µg/mL; MIC (Escherichia coli [20]): 2 µg/mL; MIC (Escherichia coli [21]): ≤ 1 µg/mL; MIC (Shigella sonnei [22]): 2 µg/mL; MIC (Escherichia coli [10]): 8 µg/mL
CO/N=C(\C(=O)N[C@@H]1C(=O)N2C(C(=O)[O-])=C(C[n+]3ccn4ncccc43)CS[C@H]12)c1nsc(N)n1 [CEFOZOPRAN],> 16,≤ 1,> 16,> 16,≤ 1,
CN(C)CCn1nnnc1SCC1=C(C(=O)O)N2C(=O)[C@@H](NC(=O)Cc3csc(N)n3)[C@H]2SC1 [CEFOTIAM],,,,,,MIC (Escherichia coli [17]): ≤ 8 µg/mL; MIC (Escherichia coli [12]): > 16 µg/mL; MIC (Shigella sonnei [13]): > 16 µg/mL; MIC (Escherichia coli [14]): > 16 µg/mL; MIC (Escherichia coli [18]): ≤ 8 µg/mL
CCN1CCN(C(=O)N[C@@H](C(=O)N[C@@H]2C(=O)N3C(C(=O)O)=C(CSc4nnnn4C)CS[C@H]23)c2ccc(O)cc2)C(=O)C1=O [CEFOPERAZONE],,,,,,MIC (Shigella sonnei [13]): 8 µg/mL; MIC (Escherichia coli [23]): > 32 µg/mL; MIC (Escherichia coli [14]): > 32 µg/mL; MIC (Shigella sonnei [24]): 8 µg/mL
COCC1=C(C(=O)O)N2C(=O)[C@@H](NC(=O)/C(=N\OC)c3csc(N)n3)[C@H]2SC1 [CEFPODOXIME],> 64,≤ 0.5,> 64,> 64,≤ 0.5,
CO/N=C(\C(=O)N[C@@H]1C(=O)N2C(C(=O)O)=C(CSc3nc(=O)c(O)nn3C)CS[C@H]12)c1csc(N)n1 [CEFTRIAXONE],2050,≤ 0.25,2050,1020,≤ 0.25,
O=C(O)[C@H]1/C(=C/CO)O[C@@H]2CC(=O)N21 [CLAVULANIC ACID],,,,,,IC50 [6]: 0.01 µM
CO/N=C(\C(=O)N[C@@H]1C(=O)N2C(C(=O)O)=C(COC(C)=O)CS[C@H]12)c1csc(N)n1 [CEFOTAXIME],2050,≤ 0.25,,1020,≤ 0.25,MIC (Escherichia coli [1]): ≤ 0.12 µg/mL; MIC (Escherichia coli [4]): ≤ 0.12 µg/mL; MIC (Escherichia coli [5]): >2048 µg/mL; Km (Shigella sonnei [15]): 103 µM; kcat (Shigella sonnei [15]): 197 s⁻¹; MIC (Shigella sonnei [7]): ≤ 0.12 µg/mL; MIC (Escherichia coli [9]): ≤ 0.12 µg/mL; MIC (Escherichia coli [10]): ≤ 0.12 µg/mL; kcat/Km (Shigella sonnei [16]): 1.9 ×10⁶ /M/s
CCN1CCN(C(=O)N[C@@H](C(=O)N[C@@H]2C(=O)N3[C@@H]2SC(C)(C)[C@@H]3C(=O)O)c2ccccc2)C(=O)C1=O [PIPERACILLIN],> 64,≤ 8,> 64,> 64,≤ 8,
C[C@@H](O)[C@H]1C(=O)N2C(C(=O)O)=C(SCCNC=N)C[C@H]12 [IMIPENEM ANHYDROUS],≤ 0.5,≤ 0.5,≤ 0.5,≤ 0.5,≤ 0.5,
CO/N=C(\C(=O)N[C@@H]1C(=O)N2C(C(=O)[O-])=C(C[n+]3cccc4c3CCC4)CS[C@H]12)c1csc(N)n1 [CEFPIROME],> 16,≤ 1,> 16,> 16,≤ 1,
CC1(C)S[C@@H]2[C@H](NC(=O)[C@H](N)c3ccccc3)C(=O)N2[C@H]1C(=O)O [AMPICILLIN],> 16,≤ 2,> 16,> 16,≤ 2,Km (Shigella sonnei [15]): 19.5 µM; kcat (Shigella sonnei [15]): 36.9 s⁻¹; kcat/Km (Shigella sonnei [16]): 1.9 ×10⁶ /M/s
C[C@@H](O)[C@H]1C(=O)N2C(C(=O)O)=C(S[C@@H]3CN[C@H](C(=O)N(C)C)C3)[C@H](C)[C@H]12 [MEROPENEM],≤ 0.5,≤ 0.5,≤ 0.5,≤ 0.5,≤ 0.5,
CO/N=C(\C(=O)N[C@@H]1C(=O)N2C(C(=O)[O-])=C(C[N+]3(C)CCCC3)CS[C@H]12)c1csc(N)n1,> 32,,> 32,> 32,,Km (Shigella sonnei [15]): 505 µM; kcat (Shigella sonnei [15]): 67.7 s⁻¹; kcat/Km (Shigella sonnei [16]): 1.3 ×10⁵ /M/s
CO[C@@]1(NC(=O)CSCC#N)C(=O)N2C(C(=O)O)=C(CSc3nnnn3C)CS[C@@H]21 [CEFMETAZOLE],1,1,1,,≤ 0.5,MIC (Shigella sonnei [8]): <=0.5 ug ml-1
